The source of these data is ChEMBL document CHEMBL3792386, “Design, Synthesis, and Biological Evaluation of Novel Selenium (Se-NSAID) Molecules as Anticancer Agents” (J Med Chem, 2016).

One may read the IC50 as the point on the concentration scale where inhibition reaches its midpoint.

Molecules are shown by their SMILES.

For test [1], the system named is HCT-116. As to the kind of experiment: Induction of apoptosis in human HCT116 cells assessed as live cells at 5 uM after 24 hrs by 7-ADD and caspase 3/7 activity-based flow cytometry (reference value: 92.60%). It counts as functional. On the technique in general: Flow cytometry measures light scatter and fluorescence of single cells or particles in a stream.
A short description of test [2]: Antiproliferative activity against human HCT116 cells assessed as reduction in cell viability after 48 hrs by MTT assay. To be noted: HCT-116, 48 h. It is filed as functional, cell-based. The essentials: (§1)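 3000 cells/well incubated in triplicate with serial concentrations of compound for 24, 48 or 72 h at 37 °C. MTT (5.0 mg/mL solution) added 3 h before the end. Formazan dissolved in DMSO, absorbance read at 570 and 630 nm. Viability normalised to vehicle control. IC50 from non-linear regression (variable slope), mean ± SD of triplicates.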
A general note: Tetrazolium dyes change colour on reduction, which living cells bring about.

The test system of test [3] is HCT-116. As to the kind of experiment: Induction of apoptosis in human HCT116 cells assessed as dead cells at 10 uM after 24 hrs by annexin V/7-ADD staining-based flow cytometry (reference value: 3.10%). It counts as functional.
Test [4] has as its system UACC-903. As to the kind of experiment: Antiproliferative activity against human UACC-903 cells assessed as reduction in cell viability after 24 hrs by MTT assay. It counts as functional, cell-based. To be noted: UACC-903, 24 h. The essentials: as §1
The test system of test [5] is HepG2. As to the kind of experiment: Antiproliferative activity against human HepG2 cells assessed as reduction in cell viability after 24 hrs by MTT assay. It counts as functional, cell-based. To be noted: HepG2, 24 h. The essentials:
as §1

Test [6] relates to HT-29. Nature of the test: Antiproliferative activity against human HT-29 cells assessed as reduction in cell viability after 72 hrs by MTT assay. It is filed as functional, cell-based. To be noted: HT-29, 72 h. The essentials: as §1
Test [7] in a line: Antiproliferative activity against human DU145 cells assessed as reduction in cell viability after 72 hrs by MTT assay. It is filed as functional, cell-based. To be noted: DU-145, 72 h. The essentials:
as §1

For test [8], the system named is RKO. As to the kind of experiment: Antiproliferative activity against human RKO cells assessed as reduction in cell viability after 72 hrs by MTT assay. It is filed as functional, cell-based. The essentials: as §1
Test [9] relates to HepG2. As to the kind of experiment: Antiproliferative activity against human HepG2 cells assessed as reduction in cell viability after 48 hrs by MTT assay. To be noted: HepG2, 48 h. It is filed as functional, cell-based. The essentials: as §1

Consider `CC(=O)Oc1ccccc1C(=O)NCC[Se]C#N`, for which the Activity was 20.55% in [1] and 1.6% in test [3]. For the same molecule, the IC50 in test [2] was found to be 2.5 µM; in test [4], 24.3 µM; in test [5], 16 µM; in test [6] it was 2.1 µM; in [7], 2.9 µM; in test [8], 2.9 µM. The IC50 in test [9] stood at 5 µM.
